From ChEMBL document CHEMBL5321286, “Antiviral Evaluation of Dispirotripiperazines against Hepatitis B Virus” (J Med Chem, 2023)
Calls of active or inactive are those of the source. No cut-off for these calls is given here.

Legend:
Hepatitis B virus [1] = test: Antiviral activity against Hepatitis B virus ayw1 infected in human HepG2 2.2.15 cells assessed as reduction in viral DNA replication preincubated for 3 days followed by media replacement and measured after 6 days by q-PCR assay; assay type: functional, organism-based; conditions: ayw1, HepG2 2.2.15
Method in brief: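 HepG2 2.2.15 cells at 1.5 × 10^4 cells/well in DMEM with 2% FBS and 380 μg/mL G418, treated after 16-24 h at several concentrations in triplicate. Compound medium renewed on day 3. Supernatant taken on day 6, pronase-treated, and extracellular HBV DNA measured by TaqMan qPCR against a purified HBV DNA standard curve. EC50 and EC90 taken from the DNA reduction. Lamivudine served as positive control and medium alone as virus control.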

Hepatitis B virus [2] = test: Antiviral activity against Hepatitis B virus ayw1 infected in human HepG2 2.2.15 cells assessed as reduction in viral DNA replication preincubated for 3 days followed by media replacement and measured 6 days after first dose by q-PCR assay; conditions: ayw1, HepG2 2.2.15, 144 h
[3] = Selectivity index, ratio of CC50 for cytotoxicity against human HepG2 2.2.15 cells to EC90 for antiviral activity against Hepatitis B virus ayw1 infected in human HepG2 2.2.15 cells; assay type: toxicity, cell-based
Method in brief: (§1)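 HepG2 2.2.15 cells seeded at 1.5 × 10^4 cells/well in DMEM with 2% FBS, 380 μg/mL G418 and glutamine, using interior wells only. After 16-24 h, the medium was replaced with serial compound dilutions in triplicate, refreshed at day 3. At day 6, pronase-treated supernatant HBV DNA was measured by TaqMan qPCR against a standard curve (EC50/EC90). MTS viability on the same plate gave CC50; SI = CC50/EC.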

[4] = Cytotoxicity against human HepG2 2.2.15 cells assessed as reduction in cell viability by MTS assay; assay type: toxicity, cell-based; method in brief: as §1
[5] = Selectivity index, ratio of CC50 for cytotoxicity against human HepG2 2.2.15 cells to EC50 for antiviral activity against Hepatitis B virus ayw1 infected in human HepG2 2.2.15 cells; assay type: toxicity, cell-based; conditions: read-out: Ratio CC50/EC50; method in brief: as §1
[6] = Selectivity index, ratio of CC50 for cytotoxicity against human HepDES19 cells to EC50 for antiviral activity against Hepatitis B virus infected in human HepDES19 cells; assay type: toxicity, cell-based; conditions: for selectivity ratio: HepDES19 cells, read-out: Ratio CC50/EC50
Method in brief: (§2)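 HepDES19 (HepG2-derived, tetracycline-repressible HBV cassette) cells were induced to replicate HBV by tetracycline withdrawal and exposed to compound for 3 days. Replication was read by strand-preferential qPCR; cytotoxicity by MTS assay.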

[7] = Cytotoxicity against human HepDES19 cells assessed as reduction in cell viability incubated for 72 hrs by MTS assay; assay type: toxicity, cell-based; conditions: for CC50 at 72 h: HepDES19 cells; method in brief: as §2
Hepatitis B virus [8] = test: Antiviral activity against Hepatitis B virus infected in human HepDES19 cells assessed as reduction in viral DNA replication measured after 3 days by q-PCR assay; assay type: functional, organism-based
Method in brief: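 HepDES19, a HepG2 derivative with a tetracycline-repressible HBV cassette, was induced to replicate HBV by tetracycline withdrawal. Cells were exposed to compound for 3 days. Replication was measured by strand-preferential qPCR.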

Hepatitis B virus [9] = test: Antiviral activity against Hepatitis B virus infected in human HepDES19 cells assessed as reduction in capsid accumulation by measuring intracellular HBV nucleocapsid level after 5 days by agarose gel electrophoresis-based assay; assay type: functional, organism-based; conditions: time 5.0 day
Method in brief: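 HepDES19 cells replicating HBV were treated for 5 days. They were lysed in 10mM Tris pH 7.4, 1% Tween 20 and 150mM NaCl with protease inhibitors. Lysates were digested with micrococcal nuclease plus 10mM CaCl2 (final), normalised for protein by Bradford, and run on native agarose gels. Gels were capillary-blotted to nitrocellulose and probed with anti-HBcAg and an AP-conjugated secondary with BCIP/NBT. Bands were quantified by densitometry.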

[10] = Hepatitis B virus, HepDES19, 72 h

Structure (SMILES) | EC50 (Hepatitis B virus [1]) [nM] | EC90 (Hepatitis B virus [2]) [µM] | selectivity ratio [3] | CC50 [4] [µM] | selectivity ratio [5] | selectivity ratio [6] | CC50 at 72 h [7] [µM] | EC50 (Hepatitis B virus [8]; [10]) [µM] | Ratio CC50/EC50 [6] | CC50 ([7]; hepdes19, 72 h, 72 h) [µM] | EC50 (Hepatitis B virus [8]; hepdes19) [µM] | Activity (Hepatitis B virus [9])
Nc1ccn([C@@H]2CS[C@H](CO)O2)c(=O)n1 [LAMIVUDINE] | 18 | 0.541 | > 4 | > 2 | > 113 | – | – | – | – | – | – | –
Cc1nc(N2CCC[N+]3(CC2)CC[N+]2(CCCNCC2)CC3)c([N+](=O)[O-])c(N2CCC[N+]3(CC2)CC[N+]2(CCCNCC2)CC3)n1 (configuration not stated) | – | – | – | – | – | 19 | 100 | 5.3 | – | – | – | –
Nc1c(N2CC[N+]3(CCC[N+]4(CCNCC4)CC3)CC2)ncnc1N1CC[N+]2(CCC[N+]3(CCNCC3)CC2)CC1 | 22000 | 78.1 | > 1 | > 100 | > 5 | 4.5 | 100 | 22 | – | – | – | –
Cl.Cl.Clc1nc(N2CCC[N+]3(CC2)CC[N+]2(CCCNCC2)CC3)nc(N2CCC[N+]3(CC2)CC[N+]2(CCCNCC2)CC3)n1.[Br-].[Br-].[Br-].[Br-] (configuration not stated) | – | – | – | – | – | – | – | – | 0.67 | 67 | > 100 | –
Clc1nc(N2CCC[N+]3(CC2)CC[N+]2(CCCNCC2)CC3)nc(N2CCC[N+]3(CC2)CC[N+]2(CCCNCC2)CC3)n1 (configuration not stated) | – | – | – | – | – | – | – | – | – | – | – | Active
O=Cc1c(N2CCC[N+]3(CC2)CC[N+]2(CCCNCC2)CC3)nc(-c2ccccc2)nc1N1CCC[N+]2(CC1)CC[N+]1(CCCNCC1)CC2 (configuration not stated) | – | – | – | – | – | 8.4 | 92 | 11 | – | – | – | –
O=Cc1c(N2CCC[N+]3(CC2)CC[N+]2(CCCNCC2)CC3)ncnc1N1CCC[N+]2(CC1)CC[N+]1(CCCNCC1)CC2 (configuration not stated) | – | – | – | – | – | < 1 | 100 | > 100 | – | – | – | –
Cc1nc(N2CC[N+]3(CC2)CC[N+]2(CCNCC2)CC3)c(N)c(N2CC[N+]3(CC2)CC[N+]2(CCNCC2)CC3)n1 | 1860 | 15.7 | > 6 | > 100 | > 54 | 143 | 100 | 0.7 | – | – | – | –
O=[N+]([O-])c1c(N2CCC[N+]3(CC2)CC[N+]2(CCCNCC2)CC3)ncnc1N1CCC[N+]2(CC1)CC[N+]1(CCCNCC1)CC2 (configuration not stated) | – | – | – | – | – | 11 | 100 | 9 | – | – | – | –
O=[N+]([O-])c1c(N2CC[N+]3(CCC[N+]4(CCNCC4)CC3)CC2)ncnc1N1CC[N+]2(CCC[N+]3(CCNCC3)CC2)CC1 | – | – | – | – | – | 11 | 100 | 9 | – | – | – | –
O=Cc1c(N2CC[N+]3(CC2)CC[N+]2(CCNCC2)CC3)nc(-c2ccccc2)nc1N1CC[N+]2(CC1)CC[N+]1(CCNCC1)CC2 | 2130 | 26.5 | > 4 | > 100 | > 47 | 41 | 86 | 2.1 | – | – | – | –
O=Cc1c(O)nc(N2CC[N+]3(CCC[N+]4(CCNCC4)CC3)CC2)nc1N1CC[N+]2(CCC[N+]3(CCNCC3)CC2)CC1 | – | – | – | – | – | 100 | 100 | 1 | – | – | – | –
Cc1nc(N2CC[N+]3(CCC[N+]4(CCNCC4)CC3)CC2)c([N+](=O)[O-])c(N2CC[N+]3(CCC[N+]4(CCNCC4)CC3)CC2)n1 | 6530 | 58.1 | > 2 | > 100 | > 15 | 15 | 100 | 6.5 | – | – | – | Active
Nc1c(N2CCC[N+]3(CC2)CC[N+]2(CCCNCC2)CC3)ncnc1N1CCC[N+]2(CC1)CC[N+]1(CCCNCC1)CC2 (configuration not stated) | – | – | – | – | – | 2.5 | 100 | 40 | – | – | – | –
O=Cc1c(N2CC[N+]3(CCC[N+]4(CCNCC4)CC3)CC2)ncnc1N1CC[N+]2(CCC[N+]3(CCNCC3)CC2)CC1 | – | – | – | – | – | < 1 | 100 | > 100 | – | – | – | –
Clc1nc(N2CCC[N+]3(CC2)CC[N+]2(CCCNCC2)CC3)nc(N2CCC[N+]3(CC2)CC[N+]2(CCCNCC2)CC3)n1.[Br-].[Br-].[Br-].[Br-] (configuration not stated) | – | – | – | – | – | – | 99 | – | 13 | – | 7.5 | –
O=Cc1c(N2CC[N+]3(CCC[N+]4(CCNCC4)CC3)CC2)nc(-c2ccccc2)nc1N1CC[N+]2(CCC[N+]3(CCNCC3)CC2)CC1 | – | – | – | – | – | 1.8 | 88 | 48 | – | – | – | –
